In ChEMBL document CHEMBL4513216, “Probing the Open Global Health Chemical Diversity Library for Multistage-Active Starting Points for Next-Generation Antimalarials” (ACS Infect Dis, 2020):

Experiment: Toxicity liver stage against HepG2, at 10uM
Assay type: cell-based
Design: test concentration 10 uM, cell line HepG2-A16-CD81EGFP
Conditions: human, HepG2-A16-CD81EGFP cells; read-out: INHIBITION
Method in brief: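 Uninfected HepG2-A16-CD81EGFP cells, 3 × 10^3 per well, 1536-well, plated on prespotted compound at 10 μM final, parasite-free screening media added to match infected plates; puromycin 10 μM positive, DMSO 0.5% negative; run in parallel with 48 h PbLuc assay at 37 °C, 5% CO2; viability by CellTiter-Glo luminescence, normalized to controls.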

Compound	cytotoxicity at 10 µM
CC(C)(C)OC(=O)N1CCCc2ccc(NCc3ccon3)cc21	10.9%
Cc1nn(C)c(N(C)C)c1CNCc1cccc(Cn2cncn2)c1	-7.85%
Cc1cnc2n(c1=O)CC(C(=O)Nc1cccc3cccnc13)CS2 (configuration not stated)	-19.6%
O=C(NCc1nnc2n1CCC2)N(Cc1ccc(F)cc1)C1CC1	-5.31%
CC(C)N1CCC2(C=C(C(=O)N(C)C)c3ccccc32)CC1	1.24%
CN(C)CC(=O)NC1CC(=O)N(CCc2ccccc2)C1 (configuration not stated)	-1.73%
CC(C)C[C@H](NC(=O)c1cc(-c2cccn2C)n[nH]1)C(N)=O	3.7%
c1ccc(N2CCCC3(CCN(Cc4cccs4)C3)C2)nc1 (configuration not stated)	12.7%
CS(=O)(=O)N1CCC(CSc2ccccc2)C1 (configuration not stated)	1.58%
Cc1cccc(CNC[C@H]2Cn3cc(-c4ccccc4)nc3CO2)n1	-2.59%
CC(C)=CCN1CCc2onc(-c3ccc(F)c(F)c3)c2C1	5.67%
Cc1ncn(CCNC(=O)Nc2ccc(F)c(Cl)c2)c(=O)c1C	-2.93%
CCc1cc(C(=O)NCC2CCN(Cc3cccc(C)n3)C2)on1 (configuration not stated)	7.69%
Cc1cc(SCC(=O)O)nc2nn(CC(F)F)c(C)c12	45.5%
Cn1nc(Cn2ccnc2)c2c1CN(Cc1ccoc1)C2	0.319%
O=C(Cc1ccccc1F)N1CCC[C@@H]1Cn1c(=O)oc2ccccc21	2.69%
CCCc1nnsc1C(=O)NCC1CCN(C(=O)c2ccncc2)CC1	16.2%
CN(C)CCN(Cc1ccccn1)Cc1ccnn1C1CCCCO1 (configuration not stated)	1.6%
CCCc1cc(C(=O)NCCCn2nnc3ccccc32)no1	-12.5%
COc1ccc(CN2CC[C@@H](O)[C@@H]2Cc2cnn(C)c2)cc1	-68.3%
CC(C)C(=O)N1CCN(Cc2cc(-c3ccncc3)nn2C)CC1	0.59%
Cn1ccnc1Sc1ccc(N)cn1	3.08%
Cc1cc(C)cc(OCC(=O)NC2CCN(S(C)(=O)=O)CC2)c1	-5.72%

Compound	cytotoxicity at 10 µM
CCCn1cnc2c1CN(S(=O)(=O)Cc1ccccc1)[C@H](C(=O)OC)C2	-4.84%
CCc1cnc(CN(C)C2CCN(c3sccc3C#N)C2=O)s1 (configuration not stated)	8.32%
CC(=O)Nc1nc(C(=O)Nc2ccc(F)cc2)cs1	6.47%
O=C(NCC(=O)N1CCCC(n2cncn2)C1)OCc1ccccc1 (configuration not stated)	-13.5%
COCC1CC2(CCN(Cc3ccccn3)CC2)CN1C(C)C (configuration not stated)	-7.16%
CC(=O)N1CCCN(C(=O)NC(C)Cn2cccn2)CC1 (configuration not stated)	-13%
O=S1(=O)CCC(NCCn2cncc2-c2ccc3c(c2)CCCO3)C1 (configuration not stated)	2.97%
O=C(COc1ccc2c(c1)OCC2O)NCc1ccco1 (configuration not stated)	0.878%
Cn1ncc2c(N3CCS(=O)(=O)CC3)nc(-c3cccnc3)nc21	4.38%
CCCN(C(=O)c1ocnc1C)C1CCCN(Cc2ccccc2)C1 (configuration not stated)	-7.79%
COc1ccc(C[C@H]2CNCC[C@@H]2OCC2CC2)cc1	-1.24%
O=C(NCC(O)COc1ccccc1)C1(c2ccc(F)cc2)CC1 (configuration not stated)	1.3%
CCS(=O)(=O)CCNC(=O)c1cc2n(n1)CCCO2	-8.81%
Cc1cc(C)n(CCCNC(=O)[C@@H](C)NC(=O)OC(C)(C)C)n1	-8%
COc1ccc(OC)c(CCNC(=O)CCC2CCCO2)c1 (configuration not stated)	2.34%
CN(CCc1ccccn1)CCc1nccs1	2.01%
Cc1cc(N2CCCN(C(C(=O)O)c3cccc(C)c3F)CC2)ccn1 (configuration not stated)	-2.11%
CN(C)Cc1nc(-n2cnc(C(=O)NCC3CC3)c2)n2ccccc12	1.55%
CN(CCO)Cc1nnc(C2CCN(C(=O)C3CCOCC3)CC2)n1C	2.01%
O=C(NCc1ccc(Br)cc1F)C1(O)CCSCC1	6.4%
c1cnc(N2CC3(CCN(C4CCOCC4)CC3)c3ccccc32)nc1	-6.32%
COCCC1(CO)CCCN(C(=O)c2cc(Cl)ccc2F)C1 (configuration not stated)	4.36%
COc1ccc(-c2noc(C(N)CCSC)n2)cc1OC (configuration not stated)	11.2%

Compound	cytotoxicity at 10 µM
CCn1ccnc1CN1CCN(c2nc(C)cc(OC)n2)CC1	-5.48%
Cc1ccc2cc(CNCCN3CCCC3)c(=O)[nH]c2c1	-1.89%
NCCCNS(=O)(=O)Cc1ccc(Br)cc1	-0.447%
COc1cccc(-c2noc(C3CCN(Cc4ccncc4)C3)n2)c1 (configuration not stated)	25.9%
CS(=O)(=O)N1CCC(NCC2(N3CCOCC3)CCCCC2)CC1	-3.27%
O=C1CCCN1Cc1ncn2c1CN(C(=O)C1CC=CC1)CCC2	6.4%
CC(Cc1cncs1)Nc1ncnc2cccc(F)c12 (configuration not stated)	17.5%
CCc1n[nH]c(C2CN(C(=O)c3ccsc3)CCO2)n1 (configuration not stated)	2.24%
O=C(c1cnc(COc2ccccc2)nc1O)N1CCOCC1	2.55%
CC(C)S(=O)(=O)NCC(Cc1cccc(F)c1)N1CCNC1=O (configuration not stated)	-1%
CN(CCNC(=O)NCc1ccsc1)C1CCCC1	-12.4%
CCn1cnnc1CNC(=O)c1cc(Cl)ccc1I	-5.98%
c1nc2c(c(C3CC3)n1)CCN(Cc1ccoc1)CC2	-22.7%
O=C1NCCCCC1NC(=O)N1CCCc2ccccc21 (configuration not stated)	-3.49%
COCCCC1(CO)CCCN(CCS(C)(=O)=O)C1 (configuration not stated)	-16%
Cc1ccc(NC(=O)c2n[nH]c(-n3cnnc3)n2)cc1	6.33%
COc1ccccc1CN1CCC(c2nn(CCN)c3nccnc23)C1 (configuration not stated)	-32.7%
CN(Cc1ccncc1)C(=O)NCc1cn(-c2ccccc2)nn1	-55.7%
CSc1nccn1-c1cccc(C(=O)NCC(F)(F)F)c1	-0.312%
Oc1ccccc1CN1C[C@H](O)C[C@H]1c1nc(Cc2ccccc2)no1	-4.82%
O=C(NCc1cccnc1-n1cncn1)c1cncc(Br)c1	10%
COc1ccc(CC(C)Nc2cccc(SC)c2)cc1 (configuration not stated)	11.6%
COc1ccc(C)cc1CC(=O)NC1(C#N)CCOCC1	6.18%

Compound	cytotoxicity at 10 µM
Cc1nn(C)c(N2CCCN(C)CC2)c1CNC(=O)CC1CCCC1	-7.43%
Fc1cccc(CNCC2Cn3nncc3CO2)c1 (configuration not stated)	10.9%
c1nc2n(c1CN1CCOCC1)CCN(C1CCOC1)CC2 (configuration not stated)	-136%
COc1cccc(CC(=O)NCCc2nnc3n2CCCCC3)c1	-18.4%
Cc1c(CN2CC[C@@H](N3CCC(O)CC3)[C@H](O)C2)[nH]c2ccc(Cl)cc12	-3.96%
CCCNC(=O)CCNC(=O)N1CCC(=Cc2ccccc2)CC1	1.47%
CN(C)C(=O)COCc1cncc2c1CCN(Cc1nccn1C)C2	-7.61%
COc1c(CNCCc2c[nH]c3ccccc23)c(C)nn1C	15%
Cn1ccnc1CN1CCC2(CC(=O)N(c3ccc4c(c3)OCO4)C2)C1 (configuration not stated)	-79.8%
CCCn1c(=O)n(CCC(=O)N(C)Cc2ccc(C)o2)c2ccccc21	-3.26%
Cc1nnc(N2CCC(CS(N)(=O)=O)CC2)c(C#N)c1C	2.12%
O=C(NCc1nnc2n1CCC2)c1ccc(Br)s1	2.74%
CCN1CCN(S(=O)(=O)N2CCc3ccccc3C2)[C@H]2CS(=O)(=O)C[C@H]21	-4%
Cc1ccc(Cl)cc1N1CCN(CC(=O)NC(C)c2ccco2)CC1 (configuration not stated)	5.89%
Cc1ccc(N2CCCC(N(C)Cc3cc(C)on3)C2)nn1 (configuration not stated)	17.5%
CN1C(=O)[C@@H]2CC[C@H]1CN(C(=O)c1nnc3n1CCCCC3)C2	-6.34%
COC[C@]1(O)CCN(c2cc(C3CC3)ncn2)CC1(C)C	-1.53%
CC(C)N1CCCC1c1nc(N(C)C)ncc1I (configuration not stated)	-0.358%
CNc1nc(C)cc(NCc2cc(C)cc3c(C)c(C)[nH]c23)n1	-30.2%
O=C(NC1CCC1)c1n[nH]c2c1CNCC2	1.67%
CCC1=N[C@@]2(CC[C@@H]3CN(S(=O)(=O)CC(C)C)C[C@@H]32)C(=O)N1CC1CC1	0.457%
Cc1nccn1-c1ccc(=O)n(CCNC(=O)c2ccccn2)n1	-11.3%
CCOc1cc(NC(=O)N(C)Cc2ncnn2C)ccc1C	13.4%

Compound	cytotoxicity at 10 µM
Cc1cc(C2CCCN2C(=O)c2csc(-c3cnn(C)c3)n2)on1 (configuration not stated)	15.6%
CCc1ccccc1OCCN(C)C(=O)CN1CCCC1	-50.4%
COc1ncccc1C(=O)N1CCN(C(=O)Cc2ccccn2)CC1	0.722%
CC(C)c1ncc(C(=O)N(C)c2ccc(Br)cn2)s1	9.12%
Cc1ccc(CN(C)C(=O)CCn2c(=O)n(C)c3ccccc32)o1	4%
Cn1cc(-c2ncc3c(c2C(=O)O)CCN(Cc2ccccn2)C3)cn1	-107%
COc1cc(F)ccc1-c1cnc(N)cn1	-11.4%
O=C(c1ccnnc1)N1CCN(Cc2ccncc2)c2ncccc2C1	-0.201%
N#Cc1cccnc1N1CCC(Nc2ccccc2)C1 (configuration not stated)	-3.37%
COc1ccc(OC)c(CNCc2c(C)nc3sc(C)cn23)c1	7.06%
CN(Cc1n[nH]c2c1CCCC2)c1cc(N2CCOCC2)nc(N)n1	-7.7%
CN(C)C(=O)N1CCN(C(=O)c2cccc(Cl)c2)CC2(CNC(=O)C2)C1 (configuration not stated)	7.61%
O=C(C1CC1)N1C[C@H]2CCCN(S(=O)(=O)c3cccc(F)c3)[C@H]2C1	5.11%
Cc1cc(C2CCCN2Cc2ccn(C)c(=O)c2)no1 (configuration not stated)	-9.03%
CCCS(=O)(=O)N1C[C@@H]2C[C@H](C(=O)N3CCN(C)CC3)[C@H](C1)O2	1.47%
Cc1cnn(CC2CCCN2C(=O)c2cn(C)c3ccccc23)c1 (configuration not stated)	-2.12%
Cc1cnc(CN2CCOC(Cn3nc(C)cc3C)C2)cn1 (configuration not stated)	-2.81%
Cc1nc(NCc2ccc(C)o2)cc(C2CCNCC2)n1	4.52%
COc1cccc2c1OCC(C(=O)N(Cc1ccncc1)CC(C)C)C2 (configuration not stated)	-13.9%
O=C([C@@H]1CC[C@@H]2[C@@H](CCN2Cc2ccncc2)O1)N1CCCCO1	-3.75%
